Laboratory results as given in ChEMBL document CHEMBL4261537, “Synthesis and pharmacological evaluation of multi-functional homoisoflavonoid derivatives as potent inhibitors of monoamine oxidase B and cholinesterase for the treatment of Alzheimer's disease” (Medchemcomm, 2017).

Experiments:
[1] = organism: Homo sapiens; assay: Selectivity index, ratio of IC50 for recombinant human MAO-A to IC50 for recombinant human MAO-B
[2] = target: T1, Amine oxidase [flavin-containing] A (Homo sapiens, UniProt P21397); assay: Inhibition of recombinant human MAO-A assessed as reduction in H2O2 production at 100 uM using p-tyramine as substrate preincubated for 15 mins followed by substrate addition by Amplex red reagent based fluorescence assay
T1 sequence (P21397 whole entry): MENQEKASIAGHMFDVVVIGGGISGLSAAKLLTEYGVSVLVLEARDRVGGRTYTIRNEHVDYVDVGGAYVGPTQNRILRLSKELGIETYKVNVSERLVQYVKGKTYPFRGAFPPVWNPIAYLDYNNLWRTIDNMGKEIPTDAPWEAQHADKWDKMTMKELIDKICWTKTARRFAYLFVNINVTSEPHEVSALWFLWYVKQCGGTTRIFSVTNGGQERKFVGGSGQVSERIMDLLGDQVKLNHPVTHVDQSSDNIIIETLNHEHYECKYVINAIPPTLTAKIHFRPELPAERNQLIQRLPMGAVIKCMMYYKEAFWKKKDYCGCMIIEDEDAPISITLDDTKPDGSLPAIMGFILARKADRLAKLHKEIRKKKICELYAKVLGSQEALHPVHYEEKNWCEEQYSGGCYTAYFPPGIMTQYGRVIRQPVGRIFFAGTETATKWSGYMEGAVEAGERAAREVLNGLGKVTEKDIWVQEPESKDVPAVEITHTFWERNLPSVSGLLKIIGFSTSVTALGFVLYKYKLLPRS
In short: (§1)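 Human MAO-A or MAO-B, each set to the same control reaction velocity. Preincubated with compound 15 min at 37°C in the dark, in sodium phosphate buffer with DMSO. Then 200 μM Amplex Red (final) added with 1 U/mL HRP and 1 mM p-tyramine. Resorufin fluorescence read at 37°C (ex 545/em 590 nm), background from enzyme-free wells subtracted. Run in triplicate, mean ± SD.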

[3] = target: Acetylcholinesterase (Homo sapiens, UniProt P22303); assay: Inhibition of human erythrocytes AChE using acetylthiocholine iodide as substrate preincubated for 5 mins followed by substrate addition measured at 1 to 3 mins time interval by Ellman's method
[4] = organism: Homo sapiens; assay: Selectivity index, ratio of IC50 for human serum BuChE to IC50 for human erythrocytes AChE
[5] = target: T2, Cholinesterase (Equus caballus, UniProt P81908); assay: Inhibition of equine serum BuChE at 100 uM using S-butyrylthiocholine iodide as substrate preincubated for 5 mins followed by substrate addition measured at 1 to 3 mins time interval by Ellman's method; conditions: horse
In short: (§2)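 Ellman assay: compound diluted in 50 mM Tris-HCl pH 8.0 with 0.1 M NaCl, 0.02 M MgCl2 (DMSO 1%). Preincubated 5 min at 37°C with 1.5 mM DTNB and BuChE (0.12 U/mL in Tris with 0.1% BSA); 15 mM S-butyrylthiocholine iodide added; absorbance at 405 nm read at 0, 1, 2, 3 min.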

[6] = target: T3, Cholinesterase (Homo sapiens, UniProt P06276); assay: Inhibition of human serum BuChE at 100 uM using S-butyrylthiocholine iodide as substrate preincubated for 5 mins followed by substrate addition measured at 1 to 3 mins time interval by Ellman's method; in short: as §2
[7] = target: T4, Acetylcholinesterase (Electrophorus electricus, UniProt O42275); assay: Inhibition of electric eel AChE using acetylthiocholine iodide as substrate preincubated for 5 mins followed by substrate addition measured at 1 to 3 mins time interval by Ellman's method
[8] = Selectivity index, ratio of IC50 for equine serum BuChE to IC50 for electric eel AChE
[9] = target: T5, Amine oxidase [flavin-containing] B (Homo sapiens, UniProt P27338); assay: Inhibition of recombinant human MAO-B assessed as reduction in H2O2 production using p-tyramine as substrate preincubated for 15 mins followed by substrate addition by Amplex red reagent based fluorescence assay
T5 sequence (P27338 whole entry): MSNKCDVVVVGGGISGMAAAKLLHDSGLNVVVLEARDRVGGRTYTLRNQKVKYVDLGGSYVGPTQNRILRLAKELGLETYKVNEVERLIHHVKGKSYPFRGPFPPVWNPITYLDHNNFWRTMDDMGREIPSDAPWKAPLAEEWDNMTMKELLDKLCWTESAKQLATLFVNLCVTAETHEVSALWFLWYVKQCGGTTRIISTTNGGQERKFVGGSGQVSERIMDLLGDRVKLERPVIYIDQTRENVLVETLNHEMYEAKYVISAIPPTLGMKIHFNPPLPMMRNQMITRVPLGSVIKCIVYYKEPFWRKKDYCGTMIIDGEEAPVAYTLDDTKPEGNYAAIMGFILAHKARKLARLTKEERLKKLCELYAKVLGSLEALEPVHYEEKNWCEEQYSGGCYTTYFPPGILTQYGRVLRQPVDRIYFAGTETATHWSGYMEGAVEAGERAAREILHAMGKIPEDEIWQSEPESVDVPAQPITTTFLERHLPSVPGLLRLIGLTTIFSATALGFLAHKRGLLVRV
In short: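 Human MAO-A or MAO-B, each set to the same control reaction velocity. Preincubated with compound 15 min at 37°C in the dark, in sodium phosphate buffer with DMSO. Then 200 μM Amplex Red (final) added with 1 U/mL HRP and 1 mM p-tyramine. Run in triplicate, mean ± SD.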

[10] = tested on: Mus musculus; assay: Acute toxicity in Kunming mouse assessed as fatality up to 2000 mg/kg, po administered as single dose up to 2 weeks; assay type: organism-based; conditions: in vivo, 336 h
In short: (§3)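 Male Kunming mice (18-22g), acclimatised 4 days, fasted 12 h; single oral dose of 677, 1333 or 2000 mg/kg suspended in 0.5% CMC-Na (0.4 ml per mouse), vehicle group 0 mg/kg; 20 mice in 4 groups. Watched continuously for 4 h for abnormal behaviour and deaths, then intermittently to 24 h; observation over 14 days.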

[11] = tested on: Mus musculus; assay: Acute toxicity in Kunming mouse assessed as damage to heart up to 2000 mg/kg, po administered as single dose measured after 14 days; assay type: organism-based; conditions: in vivo, 336 h
In short: (§4)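 Male Kunming mice given one oral dose (0, 677, 1333, 2000 mg/kg) in 0.5% CMC-Na after a 12 h fast; after 14 days of observation, animals sacrificed and liver, heart and kidneys visually examined for damage.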

[12] = target: T5, Amine oxidase [flavin-containing] B; assay: Time-dependent inhibition of recombinant human MAO-B at 0.003 uM using p-tyramine as substrate preincubated for 15 to 60 mins followed by substrate addition and compound dilution to IC50 by Amplex red reagent based fluorescence assay
[13] = target: T2, Cholinesterase; assay: Inhibition of equine serum BuChE using S-butyrylthiocholine iodide as substrate preincubated for 5 mins followed by substrate addition measured at 1 to 3 mins time interval by Ellman's method; assay type: ADME
[14] = target: T1, Amine oxidase [flavin-containing] A; assay: Inhibition of recombinant human MAO-A assessed as reduction in H2O2 production using p-tyramine as substrate preincubated for 15 mins followed by substrate addition by Amplex red reagent based fluorescence assay
[15] = target: T3, Cholinesterase; assay: Inhibition of human serum BuChE using S-butyrylthiocholine iodide as substrate preincubated for 5 mins followed by substrate addition measured at 1 to 3 mins time interval by Ellman's method; assay type: ADME
[16] = tested on: Mus musculus; assay: Acute toxicity in Kunming mouse assessed as change in body weight up to 2000 mg/kg, po administered as single dose up to 2 weeks; assay type: organism-based; conditions: in vivo, 336 h
[17] = tested on: Mus musculus; assay: Acute toxicity in Kunming mouse assessed as damage to liver up to 2000 mg/kg, po administered as single dose measured after 14 days; assay type: organism-based; conditions: in vivo, 336 h; in short: as §4
[18] = target: T5, Amine oxidase [flavin-containing] B; assay: Reversible inhibition of recombinant human MAO-B at 0.003 uM using p-tyramine as substrate preincubated for 15 to 60 mins followed by substrate addition and compound dilution to IC50 by Amplex red reagent based fluorescence assay
[19] = tested on: Mus musculus; assay: Acute toxicity in Kunming mouse assessed as damage to kidney up to 2000 mg/kg, po administered as single dose measured after 14 days; assay type: organism-based; conditions: in vivo, 336 h; in short: as §4
[20] = tested on: Mus musculus; assay: Acute toxicity in Kunming mouse assessed as change in mental behavior up to 2000 mg/kg, po administered as single dose up to 2 weeks; assay type: organism-based; conditions: in vivo, 336 h; in short: as §3
[21] = target: T5, Amine oxidase [flavin-containing] B; assay: Non-competitive inhibition of recombinant human MAO-B assessed as reduction in H2O2 production at 0.015 to 0.06 uM using p-tyramine as substrate preincubated for 15 mins followed by substrate addition by Lineweaver-Burk plot analysis
[22] = target: T4, Acetylcholinesterase; assay: Mixed-type inhibition of electric eel AChE using varying levels of acetylthiocholine iodide as substrate measured at 1 to 3 mins time interval by Lineweaver-Burk plot analysis
In short: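 Electric eel AChE assayed by Ellman's method at […] substrate 0.05-0.25 mM, without inhibitor and with inhibitor at 0.5, 1.0 or 2.0 μM; activity read at 0, 1, 2, 3 min. Lineweaver–Burk plots built; their slopes plotted against inhibitor concentration, Ki taken as the negative x-axis intercept.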

[23] = Effective permeability of the compound at 0.1 mg/ml after 16 hrs by PAMPA; assay type: ADME; conditions: read-out: Peff
In short: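 Porcine brain lipid in dodecane (20 mg/mL) coated on PVDF filter. Compound stock 5 mg/mL in DMSO, diluted 50-fold into PBS/EtOH (70:30) to 0.1 mg/mL in donor wells; acceptor holds PBS/EtOH (70:30). Incubated 16 h at 25°C. UV plate read at five wavelengths, four wells, at least three runs. Pe derived from acceptor absorbance versus theoretical equilibrium absorbance.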

[24] = target: T5, Amine oxidase [flavin-containing] B; assay: Inhibition of recombinant human MAO-B assessed as reduction in H2O2 production at 100 uM using p-tyramine as substrate preincubated for 15 mins followed by substrate addition by Amplex red reagent based fluorescence assay; in short: as §1

Sequence of Acetylcholinesterase (Homo sapiens, UniProt P22303) (P22303 whole entry): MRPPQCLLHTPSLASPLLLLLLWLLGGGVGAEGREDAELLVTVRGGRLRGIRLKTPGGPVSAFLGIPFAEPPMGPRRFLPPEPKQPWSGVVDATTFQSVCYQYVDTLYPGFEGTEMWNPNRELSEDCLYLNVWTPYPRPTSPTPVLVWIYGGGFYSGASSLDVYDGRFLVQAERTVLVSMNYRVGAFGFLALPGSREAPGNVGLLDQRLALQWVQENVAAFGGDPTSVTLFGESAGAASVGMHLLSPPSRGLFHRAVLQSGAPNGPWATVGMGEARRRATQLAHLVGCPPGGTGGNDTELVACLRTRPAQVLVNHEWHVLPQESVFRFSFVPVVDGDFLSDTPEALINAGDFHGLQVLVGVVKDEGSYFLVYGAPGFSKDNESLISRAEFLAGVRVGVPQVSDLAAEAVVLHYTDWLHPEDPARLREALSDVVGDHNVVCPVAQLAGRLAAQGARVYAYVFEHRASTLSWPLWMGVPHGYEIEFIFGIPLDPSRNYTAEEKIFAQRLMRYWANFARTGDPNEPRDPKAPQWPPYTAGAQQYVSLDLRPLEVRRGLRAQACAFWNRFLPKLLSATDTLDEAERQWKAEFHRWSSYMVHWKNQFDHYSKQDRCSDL
T4 sequence (O42275 whole entry): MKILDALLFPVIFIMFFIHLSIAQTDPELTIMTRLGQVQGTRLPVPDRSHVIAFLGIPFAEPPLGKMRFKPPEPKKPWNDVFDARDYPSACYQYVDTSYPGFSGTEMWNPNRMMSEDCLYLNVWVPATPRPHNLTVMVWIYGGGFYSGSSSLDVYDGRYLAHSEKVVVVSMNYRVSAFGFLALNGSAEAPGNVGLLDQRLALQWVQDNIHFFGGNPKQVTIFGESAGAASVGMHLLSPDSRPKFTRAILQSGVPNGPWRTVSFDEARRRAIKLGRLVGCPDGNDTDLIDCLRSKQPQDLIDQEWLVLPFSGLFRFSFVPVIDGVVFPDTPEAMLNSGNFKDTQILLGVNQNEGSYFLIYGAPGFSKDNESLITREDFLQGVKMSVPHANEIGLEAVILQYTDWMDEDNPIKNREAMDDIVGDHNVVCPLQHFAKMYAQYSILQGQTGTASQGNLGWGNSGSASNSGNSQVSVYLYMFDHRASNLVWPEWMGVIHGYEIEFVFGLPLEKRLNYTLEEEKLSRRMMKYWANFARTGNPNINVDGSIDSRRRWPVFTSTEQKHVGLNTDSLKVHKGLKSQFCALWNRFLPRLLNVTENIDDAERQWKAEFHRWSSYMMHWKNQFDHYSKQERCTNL
T3 sequence (P06276 whole entry): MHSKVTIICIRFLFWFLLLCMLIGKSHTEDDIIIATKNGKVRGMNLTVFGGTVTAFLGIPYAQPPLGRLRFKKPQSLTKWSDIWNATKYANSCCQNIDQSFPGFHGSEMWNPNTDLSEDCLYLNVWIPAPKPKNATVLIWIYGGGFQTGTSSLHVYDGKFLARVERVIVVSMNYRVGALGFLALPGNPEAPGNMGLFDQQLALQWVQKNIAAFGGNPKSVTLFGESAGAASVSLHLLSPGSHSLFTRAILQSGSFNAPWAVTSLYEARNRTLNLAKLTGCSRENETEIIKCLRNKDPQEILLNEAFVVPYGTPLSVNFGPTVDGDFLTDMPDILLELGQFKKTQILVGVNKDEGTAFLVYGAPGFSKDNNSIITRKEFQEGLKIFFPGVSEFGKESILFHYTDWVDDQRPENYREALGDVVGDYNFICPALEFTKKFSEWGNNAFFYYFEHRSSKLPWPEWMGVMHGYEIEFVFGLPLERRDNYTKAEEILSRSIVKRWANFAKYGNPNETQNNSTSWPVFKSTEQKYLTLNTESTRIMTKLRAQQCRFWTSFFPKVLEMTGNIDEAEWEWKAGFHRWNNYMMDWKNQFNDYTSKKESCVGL
T2 sequence (P81908 whole entry): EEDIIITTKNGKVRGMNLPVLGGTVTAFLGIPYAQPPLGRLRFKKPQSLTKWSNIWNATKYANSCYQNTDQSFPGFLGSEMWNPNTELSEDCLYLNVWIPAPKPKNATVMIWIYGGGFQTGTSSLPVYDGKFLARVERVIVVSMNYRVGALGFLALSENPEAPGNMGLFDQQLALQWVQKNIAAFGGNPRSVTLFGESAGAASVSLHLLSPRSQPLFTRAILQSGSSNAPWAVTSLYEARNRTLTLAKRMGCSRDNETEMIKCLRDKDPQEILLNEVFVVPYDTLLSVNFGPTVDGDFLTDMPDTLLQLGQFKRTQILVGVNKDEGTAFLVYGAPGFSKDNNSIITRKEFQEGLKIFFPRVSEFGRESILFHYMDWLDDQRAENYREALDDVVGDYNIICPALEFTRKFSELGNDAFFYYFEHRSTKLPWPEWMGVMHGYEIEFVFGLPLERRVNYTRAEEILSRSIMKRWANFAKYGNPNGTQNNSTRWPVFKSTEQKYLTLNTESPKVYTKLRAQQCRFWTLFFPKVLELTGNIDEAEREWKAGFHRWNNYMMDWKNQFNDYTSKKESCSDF

Structure (SMILES)	Ratio IC50 [1]	inhibition (INH) [2]	IC50 [3] [µM]	Ratio IC50 [4]	IC50 [7] [µM]	Ratio IC50 [8]	IC50 [9] [µM]	IC50 [13] [µM]	IC50 [14] [µM]	IC50 [15] [µM]	further results
O=C1/C(=C/c2ccc(O)cc2)COc2ccccc21	> 413	Not Active	99.9	1.01	44.4	> 2.25	0.242	–	–	–	inhibition (INH) [5]: Not Active; inhibition (INH) [6]: Not Active
CN(C)CCOc1ccc(/C=C2\COc3ccccc3C2=O)cc1	1024	–	0.657	14.2	0.89	32.3	0.0372	28.7	38.1	9.31	Activity [10]: Non-Toxic; Activity [11]: Non-Toxic; TDI [12]: Not Active; Activity [16]: Non-Toxic; Activity [17]: Non-Toxic; inhibition (INH) [18]: Active; Activity [19]: Non-Toxic; Activity [20]: Non-Toxic; Ki [21]: 0.551 µM; Ki [22]: 0.404 µM; Papp at 16 h, 0.1 mg/ml [23]: 10.6 ×10⁻⁶ cm/s
O=C1/C(=C/c2ccc(OCCCCCCN3CCN(Cc4ccccc4)CC3)cc2)COc2ccccc21	> 1	Not Active	–	–	60.8	> 1.65	> 100	–	–	–	inhibition (INH) [5]: Not Active
CCN(CC)CCCOc1ccccc1/C=C1\COc2ccccc2C1=O	–	Not Active	–	–	54.8	0.0892	–	4.89	–	–	inhibition (INH) [24]: Not Active
CCN(CC)CCOc1ccc(/C=C2\COc3ccccc3C2=O)cc1	1220	–	3.29	7.17	1.03	28	0.0381	28.9	46.6	23.6	–
O=C1/C(=C/c2ccc(OCCCN3CCN(Cc4ccccc4)CC3)cc2)COc2ccccc21	> 2.59	Not Active	4.72	> 21.2	1.02	87.8	38.6	89.5	–	–	inhibition (INH) [6]: Not Active
CCN(CC)CCOc1cccc(/C=C2\COc3ccccc3C2=O)c1	97.1	–	30.3	0.34	4.16	0.403	0.824	1.68	80	10.3	–
CCN(CC)CCCCCCOc1ccc(/C=C2\COc3ccccc3C2=O)cc1	13.1	–	1.85	2.3	3.75	1.29	2.9	4.83	37.8	4.25	–
